Data as given in ChEMBL document CHEMBL4145662, “Novel Nonsteroidal Progesterone Receptor (PR) Antagonists with a Phenanthridinone Skeleton” (ACS Med Chem Lett, 2018).
Calls of active or inactive are those of the source. No cut-off for these calls is given here.

How the values were obtained:
Assay type in all cases: cell-based
[1] = target: T1, Progesterone receptor (Homo sapiens) (UniProt P06401); experiment: Antagonist activity at PR in human T47D cells assessed as inhibition of progesterone-induced beta1-Na/K-ATPase expression at 0.1 to 10 uM measured after 24 hrs by Western blot analysis
T1 sequence (whole entry): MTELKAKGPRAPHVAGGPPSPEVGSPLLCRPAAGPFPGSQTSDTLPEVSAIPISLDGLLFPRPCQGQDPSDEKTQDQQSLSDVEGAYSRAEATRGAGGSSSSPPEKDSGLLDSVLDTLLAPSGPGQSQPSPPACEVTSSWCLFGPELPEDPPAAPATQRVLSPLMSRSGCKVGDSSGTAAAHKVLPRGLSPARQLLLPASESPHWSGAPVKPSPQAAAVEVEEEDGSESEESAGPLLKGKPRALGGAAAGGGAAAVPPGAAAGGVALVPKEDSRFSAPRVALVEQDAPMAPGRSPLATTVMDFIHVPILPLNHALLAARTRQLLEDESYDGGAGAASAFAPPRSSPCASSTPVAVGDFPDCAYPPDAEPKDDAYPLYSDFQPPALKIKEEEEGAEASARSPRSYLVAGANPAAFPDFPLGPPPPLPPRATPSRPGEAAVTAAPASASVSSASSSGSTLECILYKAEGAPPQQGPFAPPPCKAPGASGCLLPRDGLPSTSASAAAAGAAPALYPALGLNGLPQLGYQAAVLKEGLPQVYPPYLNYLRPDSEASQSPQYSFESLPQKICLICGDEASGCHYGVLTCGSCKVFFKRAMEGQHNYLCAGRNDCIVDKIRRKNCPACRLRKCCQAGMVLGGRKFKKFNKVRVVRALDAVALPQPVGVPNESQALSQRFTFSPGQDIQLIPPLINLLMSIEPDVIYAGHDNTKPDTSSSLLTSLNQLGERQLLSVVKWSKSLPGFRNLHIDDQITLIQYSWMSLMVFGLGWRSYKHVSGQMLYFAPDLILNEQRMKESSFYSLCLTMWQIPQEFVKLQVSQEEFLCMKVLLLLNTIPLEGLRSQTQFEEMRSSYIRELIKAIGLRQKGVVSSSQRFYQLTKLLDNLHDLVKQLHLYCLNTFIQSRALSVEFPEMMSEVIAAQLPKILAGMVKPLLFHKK
Summary of the method: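 Validation in T47D cells by Western blotting of the β1 subunit of Na/K-ATPase, a PR-regulated protein.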

Glucocorticoid receptor = target: T2, Glucocorticoid receptor (Homo sapiens, UniProt P04150); experiment: Antagonist activity at human CMX-GRalpha expressed in HEK293 cells assessed as reduction in dexamethasone-induced transactivation activity after 24 hrs by luciferase reporter gene assay
T2 sequence (P04150 whole entry): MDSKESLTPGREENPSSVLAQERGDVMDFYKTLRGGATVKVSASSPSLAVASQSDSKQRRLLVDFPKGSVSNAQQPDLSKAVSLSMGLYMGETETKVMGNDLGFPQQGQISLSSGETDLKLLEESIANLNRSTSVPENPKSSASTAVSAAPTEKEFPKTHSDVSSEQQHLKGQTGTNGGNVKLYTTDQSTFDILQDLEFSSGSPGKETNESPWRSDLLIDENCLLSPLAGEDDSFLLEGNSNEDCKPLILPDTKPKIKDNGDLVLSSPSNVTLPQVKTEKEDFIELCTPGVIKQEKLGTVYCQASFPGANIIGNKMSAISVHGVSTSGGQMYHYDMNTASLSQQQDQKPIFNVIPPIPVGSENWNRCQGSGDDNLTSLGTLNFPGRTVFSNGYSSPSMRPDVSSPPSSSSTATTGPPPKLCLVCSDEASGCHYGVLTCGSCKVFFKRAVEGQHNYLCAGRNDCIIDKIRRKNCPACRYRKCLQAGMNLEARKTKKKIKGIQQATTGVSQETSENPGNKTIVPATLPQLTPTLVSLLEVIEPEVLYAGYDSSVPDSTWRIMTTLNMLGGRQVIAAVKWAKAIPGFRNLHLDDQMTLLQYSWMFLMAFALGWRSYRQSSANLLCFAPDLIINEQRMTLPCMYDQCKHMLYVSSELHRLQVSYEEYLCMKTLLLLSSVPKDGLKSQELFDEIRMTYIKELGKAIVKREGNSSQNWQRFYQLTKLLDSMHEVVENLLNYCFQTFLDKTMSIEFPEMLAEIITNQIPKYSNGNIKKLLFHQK
Summary of the method: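 GRα antagonism measured by reporter gene assay with dexamethasone (1 nM) as agonist.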

Progesterone receptor = target: T3, Progesterone receptor (Homo sapiens, UniProt P06401); experiment: Agonist activity at PR in human T47D cells at 10 uM
T3 sequence (P06401 whole entry): T1 sequence (whole entry)

Homo sapiens [2] = organism: Homo sapiens; experiment: Selectivity ratio of IC50 for human GAL4N-fused LXRbeta LBD expressed in HEK293 cells to IC50 for PR in human T47D cells assessed as inhibition of progesterone-induced alkaline phosphatase activity
Homo sapiens [3] = organism: Homo sapiens; experiment: Selectivity ratio of IC50 for human RORalpha1 expressed in HEK293 cells to IC50 for PR in human T47D cells assessed as inhibition of progesterone-induced alkaline phosphatase activity
[4] = target: T4, Oxysterols receptor LXR-alpha (Homo sapiens, UniProt Q13133); experiment: Antagonist activity at human GAL4N-fused LXRalpha LBD expressed in HEK293 cells assessed as reduction in T0901317-induced transactivation activity after 24 hrs by luciferase reporter gene assay
T4 sequence (Q13133 whole entry): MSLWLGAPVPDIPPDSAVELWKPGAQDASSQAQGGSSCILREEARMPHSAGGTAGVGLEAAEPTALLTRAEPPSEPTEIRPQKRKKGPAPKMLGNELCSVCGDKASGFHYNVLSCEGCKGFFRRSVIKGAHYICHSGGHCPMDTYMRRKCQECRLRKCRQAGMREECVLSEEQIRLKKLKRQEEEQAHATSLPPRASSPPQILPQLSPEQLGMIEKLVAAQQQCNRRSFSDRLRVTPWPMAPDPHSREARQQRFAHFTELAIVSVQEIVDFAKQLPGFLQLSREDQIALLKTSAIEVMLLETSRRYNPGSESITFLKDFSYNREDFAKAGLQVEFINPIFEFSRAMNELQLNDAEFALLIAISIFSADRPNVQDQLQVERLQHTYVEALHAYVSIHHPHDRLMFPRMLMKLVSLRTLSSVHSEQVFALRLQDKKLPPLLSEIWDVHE

Compound: Cc1cc(C(O)(C(F)(F)F)C(F)(F)F)cc2c1[nH]c(=O)c1cc(F)ccc12
- inhibition [1]: Active
- IC50 (Glucocorticoid receptor): > 20 µM
- Activity (Progesterone receptor): Not Active
- Ratio IC50 (Homo sapiens [2]): > 300
- Ratio IC50 (Homo sapiens [3]): > 300
- IC50 [4]: > 20 µM

Compound: Cc1cc(C(O)(C(F)(F)F)C(F)(F)F)cc2c3ccc(F)cc3c(=O)n(C)c12
- inhibition [1]: Active
- IC50 (Glucocorticoid receptor): > 20 µM
- Activity (Progesterone receptor): Not Active
- Ratio IC50 (Homo sapiens [2]): > 300
- Ratio IC50 (Homo sapiens [3]): > 300
- IC50 [4]: > 20 µM

Compound: Cc1cc(C(O)(C(F)(F)F)C(F)(F)F)cc2c1[nH]c(=O)c1ccccc12
- inhibition [1]: Active
- IC50 (Glucocorticoid receptor): > 20 µM
- Activity (Progesterone receptor): Not Active
- Ratio IC50 (Homo sapiens [2]): > 100
- Ratio IC50 (Homo sapiens [3]): > 100
- IC50 [4]: > 20 µM
